In ChEMBL document CHEMBL4190234, “Design, synthesis and anticancer activity of new monastrol analogues bearing 1,3,4-oxadiazole moiety” (Eur J Med Chem, 2017):

How the values were obtained:
[1] = tested on: Hs-578T; assay: Growth inhibition of human Hs 578T cells at 10 uM incubated for 48 hrs by sulforhodamine B assay relative to control; assay type: functional; details: read-out: GI
Outline: (§1)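 Single-dose screen at 10 μM final: cells in RPMI 1640, 5% FBS, 2 mM L-glutamine, plated 5,000–40,000/well, preincubated 24 h at 37°C, 5% CO2; drug 48 h; adherent cells fixed with 10% TCA, suspension cells with 16% TCA; SRB stain, absorbance 515 nm; percentage growth versus untreated control, with time-zero plates.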

[2] = tested on: SW-620; assay: Growth inhibition of human SW620 cells at 10 uM incubated for 48 hrs by sulforhodamine B assay relative to control; assay type: functional; details: SW-620, 48 h, read-out: GI
Outline: (§2)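 NCI single-dose screen: cells grown in RPMI 1640 with 5% FBS and 2 mM L-glutamine, plated at 5,000–40,000 cells/well and preincubated 24 h at 37 °C, 5% CO2. Compounds taken from DMSO stock and tested at final 10 µM for 48 h. Cells fixed with TCA, stained with 0.4% SRB, absorbance read at 515 nm. Percentage growth calculated against untreated controls; controls held DMSO at the same dilution.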

[3] = tested on: MOLT-4; assay: Growth inhibition of human MOLT4 cells incubated for 24 hrs by MTT assay; assay type: functional, cell-based; details: MOLT-4, 24 h
[4] = tested on: OVCAR-5; assay: Growth inhibition of human OVCAR5 cells at 10 uM incubated for 48 hrs by sulforhodamine B assay relative to control; assay type: functional; details: OVCAR-5, 48 h, read-out: GI; outline: as §1
[5] = tested on: SK-MEL-28; assay: Growth inhibition of human SK-MEL-28 cells at 10 uM incubated for 48 hrs by sulforhodamine B assay relative to control; assay type: functional; details: SK-MEL-28, 48 h, read-out: GI; outline: as §2
[6] = tested on: U-251; assay: Growth inhibition of human U251 cells at 10 uM incubated for 48 hrs by sulforhodamine B assay relative to control; assay type: functional; details: U-251, 48 h, read-out: GI; outline: as §2
[7] = tested on: SNB-19; assay: Growth inhibition of human SNB19 cells at 10 uM incubated for 48 hrs by sulforhodamine B assay relative to control; assay type: functional; details: SNB-19, 48 h, read-out: GI; outline: as §2
[8] = tested on: SK-MEL-2; assay: Growth inhibition of human SK-MEL-2 cells at 10 uM incubated for 48 hrs by sulforhodamine B assay relative to control; assay type: functional; details: SK-MEL-2, 48 h, read-out: GI; outline: as §2
[9] = tested on: MDA-MB-435; assay: Growth inhibition of human MDA-MB-435 cells at 10 uM incubated for 48 hrs by sulforhodamine B assay relative to control; assay type: functional; details: MDA-MB-435, 48 h, read-out: GI; outline: as §1
[10] = tested on: DU-145; assay: Growth inhibition of human DU145 cells at 10 uM incubated for 48 hrs by sulforhodamine B assay relative to control; assay type: functional; details: DU-145, 48 h, read-out: GI; outline: as §1
[11] = tested on: TK-10; assay: Growth inhibition of human TK10 cells at 10 uM incubated for 48 hrs by sulforhodamine B assay relative to control; assay type: functional; details: TK-10, 48 h, read-out: GI; outline: as §2
[12] = tested on: Malme-3M; assay: Growth inhibition of human MALME-3M cells at 10 uM incubated for 48 hrs by sulforhodamine B assay relative to control; assay type: functional; details: read-out: GI; outline: as §1
[13] = tested on: MOLT-4; assay: Growth inhibition of human MOLT4 cells at 10 uM incubated for 48 hrs by sulforhodamine B assay relative to control; assay type: functional; details: MOLT-4, 48 h, read-out: GI; outline: as §1
[14] = tested on: UACC-257; assay: Growth inhibition of human UACC257 cells at 10 uM incubated for 48 hrs by sulforhodamine B assay relative to control; assay type: functional; details: UACC-257, 48 h, read-out: GI; outline: as §2
[15] = tested on: SF-295; assay: Growth inhibition of human SF295 cells at 10 uM incubated for 48 hrs by sulforhodamine B assay relative to control; assay type: functional; details: SF-295, 48 h, read-out: GI; outline: as §2
[16] = tested on: OVCAR-8; assay: Growth inhibition of human OVCAR8 cells at 10 uM incubated for 48 hrs by sulforhodamine B assay relative to control; assay type: functional; details: OVCAR-8, 48 h, read-out: GI; outline: as §1
[17] = tested on: NCI-H23; assay: Growth inhibition of human NCI-H23 cells at 10 uM incubated for 48 hrs by sulforhodamine B assay relative to control; assay type: functional; details: NCI-H23, 48 h, read-out: GI; outline: as §1
[18] = tested on: CCRF-CEM; assay: Growth inhibition of human CCRF-CEM cells at 10 uM incubated for 48 hrs by sulforhodamine B assay relative to control; assay type: functional; details: read-out: GI; outline: as §1
[19] = tested on: PC-3; assay: Growth inhibition of human PC3 cells at 10 uM incubated for 48 hrs by sulforhodamine B assay relative to control; assay type: functional; details: PC-3, 48 h, read-out: GI; outline: as §1
[20] = tested on: UO-31; assay: Growth inhibition of human UO31 cells at 10 uM incubated for 48 hrs by sulforhodamine B assay relative to control; assay type: functional; details: UO-31, 48 h, read-out: GI; outline: as §2
[21] = tested on: HCC 2998; assay: Growth inhibition of human HCC2998 cells at 10 uM incubated for 48 hrs by sulforhodamine B assay relative to control; assay type: functional; details: HCC 2998, 48 h, read-out: GI; outline: as §1
[22] = tested on: HT-29; assay: Growth inhibition of human HT-29 cells at 10 uM incubated for 48 hrs by sulforhodamine B assay relative to control; assay type: functional; details: HT-29, 48 h, read-out: GI; outline: as §1
[23] = tested on: EKVX; assay: Growth inhibition of human EKVX cells at 10 uM incubated for 48 hrs by sulforhodamine B assay relative to control; assay type: functional; details: read-out: GI; outline: as §1
[24] = tested on: LOX IMVI; assay: Growth inhibition of human LOXIMVI cells at 10 uM incubated for 48 hrs by sulforhodamine B assay relative to control; assay type: functional; details: read-out: GI; outline: as §1
[25] = tested on: A549; assay: Growth inhibition of human A549/ATCC cells at 10 uM incubated for 48 hrs by sulforhodamine B assay relative to control; assay type: functional; details: A549, 48 h, read-out: GI; outline: as §1
[26] = tested on: NCI-H226; assay: Growth inhibition of human NCI-H226 cells at 10 uM incubated for 48 hrs by sulforhodamine B assay relative to control; assay type: functional; details: NCI-H226, 48 h, read-out: GI; outline: as §1
[27] = tested on: HOP-92; assay: Growth inhibition of human HOP92 cells at 10 uM incubated for 48 hrs by sulforhodamine B assay relative to control; assay type: functional; details: HOP-92, 48 h, read-out: GI; outline: as §1
[28] = tested on: K562; assay: Growth inhibition of human K562 cells at 10 uM incubated for 48 hrs by sulforhodamine B assay relative to control; assay type: functional; details: K562, 48 h, read-out: GI; outline: as §1
[29] = tested on: COLO 205; assay: Growth inhibition of human COLO205 cells at 10 uM incubated for 48 hrs by sulforhodamine B assay relative to control; assay type: functional; details: COLO 205, 48 h, read-out: GI; outline: as §1
[30] = tested on: RPMI-8226; assay: Growth inhibition of human RPMI8226 cells at 10 uM incubated for 48 hrs by sulforhodamine B assay relative to control; assay type: functional; details: RPMI-8226, 48 h, read-out: GI; outline: as §1
[31] = tested on: CAKI-1; assay: Growth inhibition of human Caki1 cells at 10 uM incubated for 48 hrs by sulforhodamine B assay relative to control; assay type: functional; details: CAKI-1, 48 h, read-out: GI; outline: as §1

Structure (SMILES)	inhibition of growth at 10 µM [1] [%]	inhibition of growth at 10 µM [2] [%]	inhibition of growth at 10 µM [4] [%]	inhibition of growth at 10 µM [5] [%]	inhibition of growth at 10 µM [6] [%]	inhibition of growth at 10 µM [7] [%]	inhibition of growth at 10 µM [8] [%]	inhibition of growth at 10 µM [9] [%]	inhibition of growth at 10 µM [10] [%]	inhibition of growth at 10 µM [11] [%]	inhibition of growth at 10 µM [12] [%]	inhibition of growth at 10 µM [13] [%]	inhibition of growth at 10 µM [14] [%]	inhibition of growth at 10 µM [15] [%]	inhibition of growth at 10 µM [16] [%]	inhibition of growth at 10 µM [17] [%]	inhibition of growth at 10 µM [18] [%]	inhibition of growth at 10 µM [19] [%]	inhibition of growth at 10 µM [20] [%]	inhibition of growth at 10 µM [21] [%]	further results
CCOC(=O)C1=C(C)NC(SCc2nnc(-c3ccc(Cl)cc3)o2)=NC1c1ccc(Cl)cc1Cl (configuration not stated)	32.9	33.8	11	< 10	34.7	27.1	40	31	26.9	20.6	27.2	88.8	31.9	52.8	45.8	34	72.8	54.9	62.8	15.5	IC50 [3]: 80 nM; inhibition of growth at 10 µM [22]: 46.9%; inhibition of growth at 10 µM [23]: 22.8%; inhibition of growth at 10 µM [24]: 41.7%; inhibition of growth at 10 µM [25]: 46.5%; inhibition of growth at 10 µM [26]: 21%; inhibition of growth at 10 µM [27]: 73.6%
CCOC(=O)C1=C(C)NC(SCc2nnc(-c3ccc(C)cc3)o2)=NC1c1ccc(F)cc1 (configuration not stated)	< 10	< 10	< 10	< 10	15.1	10.1	< 10	< 10	< 10	28.4	< 10	21.6	< 10	12.1	17.8	< 10	14.1	26.8	< 10	< 10	inhibition of growth at 10 µM [28]: 14.7%; inhibition of growth at 10 µM [29]: < 10%; inhibition of growth at 10 µM [30]: 27.2%; inhibition of growth at 10 µM [31]: 24.7%; inhibition of growth at 10 µM [22]: 12.4%; inhibition of growth at 10 µM [23]: < 10%; inhibition of growth at 10 µM [24]: < 10%; inhibition of growth at 10 µM [25]: 17.3%; inhibition of growth at 10 µM [26]: 10.1%; inhibition of growth at 10 µM [27]: 37%
CCOC(=O)C1=C(C)NC(SCc2nnc(-c3ccc(Cl)cc3)o2)=NC1c1ccccc1 (configuration not stated)	< 10	< 10	< 10	< 10	21.2	11.7	34.5	< 10	< 10	30.8	< 10	31.3	25.9	23.4	20.4	< 10	12.4	42.2	19.4	< 10	inhibition of growth at 10 µM [28]: 25.2%; inhibition of growth at 10 µM [29]: 10.4%; inhibition of growth at 10 µM [30]: 27.3%; inhibition of growth at 10 µM [31]: 22.3%; inhibition of growth at 10 µM [22]: 22.3%; inhibition of growth at 10 µM [23]: 14.8%; inhibition of growth at 10 µM [24]: 11.1%; inhibition of growth at 10 µM [25]: 29%; inhibition of growth at 10 µM [26]: 11.4%; inhibition of growth at 10 µM [27]: 40.1%
COc1ccc(-c2nnc(CSC3=NC(c4ccc(F)cc4)C(C(C)=O)=C(C)N3)o2)cc1 (configuration not stated)	< 10	< 10	< 10	< 10	15.3	13.4	< 10	< 10	< 10	< 10	12.3	10.9	< 10	< 10	< 10	< 10	15.7	18.7	29.7	< 10	inhibition of growth at 10 µM [28]: < 10%; inhibition of growth at 10 µM [29]: < 10%; inhibition of growth at 10 µM [30]: 14%; inhibition of growth at 10 µM [31]: 29.9%; inhibition of growth at 10 µM [22]: < 10%; inhibition of growth at 10 µM [23]: < 10%; inhibition of growth at 10 µM [24]: < 10%; inhibition of growth at 10 µM [25]: 15.6%; inhibition of growth at 10 µM [26]: < 10%; inhibition of growth at 10 µM [27]: 16.5%
CC(=O)C1=C(C)NC(SCc2nnc(-c3ccc(Cl)cc3)o2)=NC1c1ccc(Cl)cc1 (configuration not stated)	< 10	< 10	< 10	< 10	14.8	16.6	< 10	< 10	< 10	13.1	11.6	24.4	< 10	< 10	14.5	< 10	20.9	31.1	43.6	< 10	inhibition of growth at 10 µM [28]: 11.1%; inhibition of growth at 10 µM [29]: < 10%; inhibition of growth at 10 µM [30]: 32.9%; inhibition of growth at 10 µM [31]: 21.1%; inhibition of growth at 10 µM [22]: < 10%; inhibition of growth at 10 µM [23]: < 10%; inhibition of growth at 10 µM [24]: < 10%; inhibition of growth at 10 µM [25]: 21.4%; inhibition of growth at 10 µM [26]: 11.4%; inhibition of growth at 10 µM [27]: 26.5%
